Reference: ChEMBL document CHEMBL1124456, “Synthesis and structure-activity relationship of substituted tetrahydro- and hexahydro-1,2-benzisothiazol-3-one 1,1-dioxides and thiadiazinones: potential anxiolytic agents” (J Med Chem, 1989)
Activity calls are given as the source filed them. The rule behind the calls is not given here.

Legend:
Rattus norvegicus [1] = experiment: Compound was tested for antagonism of apomorphine-induced climbing behavior, after intraperitoneal dosing.; format: functional; details: ip
Rattus norvegicus [2] = experiment: Compound was tested for antagonism of apomorphine-induced stereotyped behavior, after intraperitoneal dosing and value ranges from 37.28 - 52.78; format: functional; details: ip
In short: (§1)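 High-dose apomorphine-induced stereotyped behavior procedure. Test agents were given ip at doses up to 60 mg/kg.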

[3] = target: D(2) dopamine receptor (Rattus norvegicus) (UniProt P61169); experiment: Inhibition of [3H]-spiperone binding to dopamine receptor D2 of rat limbic structures at 1 uM.; details: Limbic system
Rattus norvegicus [4] = species: Rattus norvegicus; experiment: Anti-psychotic activity from the ability to block discrete trial conditioned avoidance response (CAR) of rats.; format: functional
In short: (§2)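 Discrete-trial conditioned avoidance in male CD rats kept at about 400–450 g body weight. Dosing was ip or po, 30 min before testing, with at least five rats per dose (20 or 40 mg/kg, or a dose range). Computer recorded intertrial, avoidance and escape responses and no-response trials. Avoidance-block trials were taken as % of total trials, with control avoidance set at 100%. AB50 came from a least-squares dose-effect regression line.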

[5] = target: T1, 5-hydroxytryptamine receptor 1A (Rattus norvegicus, UniProt P19327); experiment: In vitro ability to inhibit [3H]-8-OH-DPAT binding to 5-hydroxytryptamine 1A receptor of rat hippocampus and value ranges from 15 - 31; format: tissue-based
T1 sequence (P19327 whole entry): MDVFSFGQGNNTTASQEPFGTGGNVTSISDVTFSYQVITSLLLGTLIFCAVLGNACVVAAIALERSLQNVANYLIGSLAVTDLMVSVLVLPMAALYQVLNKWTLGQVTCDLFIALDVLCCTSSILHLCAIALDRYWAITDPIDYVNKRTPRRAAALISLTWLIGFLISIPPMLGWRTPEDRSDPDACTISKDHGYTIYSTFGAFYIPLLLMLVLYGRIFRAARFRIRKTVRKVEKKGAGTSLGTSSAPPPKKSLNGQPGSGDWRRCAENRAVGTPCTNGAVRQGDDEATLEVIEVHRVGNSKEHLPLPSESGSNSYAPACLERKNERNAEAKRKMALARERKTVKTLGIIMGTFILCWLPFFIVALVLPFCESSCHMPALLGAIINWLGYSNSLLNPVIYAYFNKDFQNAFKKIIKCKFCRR

[6] = target: T1, 5-hydroxytryptamine receptor 1A; experiment: In vitro ability to inhibit [3H]8-OH-DPAT binding to 5-hydroxytryptamine 1A receptor of rat hippocampus and the value ranges from 245 to 736; format: tissue-based
Rattus norvegicus [7] = species: Rattus norvegicus; experiment: Antipsychotic activity was evaluated from the ability to block discrete trial conditioned avoidance response (CAR) of rats; format: functional; in short: as §2
Rattus norvegicus [8] = experiment: Compound was tested for antagonism of apomorphine-induced climbing behavior, after intraperitoneal dosing; 1-23; format: functional; details: ip
[9] = target: T1, 5-hydroxytryptamine receptor 1A; experiment: In vitro ability to inhibit [3H]8-OH-DPAT binding to 5-hydroxytryptamine 1A receptor of rat hippocampus and value ranges from 6 - 13; format: tissue-based
[10] = target: D(2) dopamine receptor (Rattus norvegicus) (UniProt P61169); experiment: Inhibition of [3H]spiperone binding to Dopamine receptor D2 of rat limbic structures; format: tissue-based; set-up: concentration or dose not given beside the values; details: Limbic system, concentration not given here
[11] = target: T1, 5-hydroxytryptamine receptor 1A; experiment: In vitro ability to inhibit [3H]8-OH-DPAT binding to 5-hydroxytryptamine 1A receptor of rat hippocampus and the value ranges from 48 to 59; format: tissue-based
[12] = Partition coefficient (logP); format: physicochemical; details: octanol/water
[13] = target: T1, 5-hydroxytryptamine receptor 1A; experiment: In vitro ability to inhibit [3H]8-OH-DPAT binding to 5-hydroxytryptamine 1A receptor of rat hippocampus ([…]) from 12 to 17; format: tissue-based
D(2) dopamine receptor = D(2) dopamine receptor (Rattus norvegicus, UniProt P61169); experiment: In vitro ability to inhibit [3H]spiperone binding to Dopamine receptor D2 of rat limbic structures.; format: tissue-based, Limbic system
Rattus norvegicus [14] = species: Rattus norvegicus; experiment: Anti psychotic activity was evaluated from the ability to block discrete trial conditioned avoidance response (CAR) of rats (95%CI) from 37-73; format: functional; in short: as §2
Rattus norvegicus [15] = species: Rattus norvegicus; experiment: Anti psychotic activity was evaluated from the ability to block discrete trial conditioned avoidance response (CAR) of rats and value ranges from 37 - 73; format: functional; in short: as §2
[16] = target: T2, 5-hydroxytryptamine receptor 1A (Rattus norvegicus) (UniProt P19327); experiment: In vitro ability to inhibit [3H]8-OH-DPAT binding to 5-hydroxytryptamine 1A receptor of rat hippocampus at 1 uM; format: tissue-based
T2 sequence (whole entry): T1 sequence (P19327 whole entry)

[17] = target: D(2) dopamine receptor (Rattus norvegicus) (UniProt P61169); experiment: In vitro percent inhibition of [3H]spiperone binding to Dopamine receptor D2 of rat limbic structures at 1 uM; format: tissue-based; details: Limbic system
Rattus norvegicus [18] = species: Rattus norvegicus; experiment: Percent inhibition of QNB receptor at 1 uM
Rattus norvegicus [19] = experiment: Compound was tested for antagonism of apomorphine-induced climbing behavior, after intraperitoneal dosing; 7-101; format: functional; details: ip
[20] = target: Adrenergic receptor alpha-1 (Rattus norvegicus) (UniProt P15823+P23944+P43140); experiment: Percent inhibition of Alpha-1 adrenergic receptor at 1 uM; format: protein assay
Rattus norvegicus [21] = experiment: In vivo ability (10.0 mg/kg) was to antagonize serotonin syndrome; format: functional
[22] = target: GABA-A receptor; anion channel (Rattus norvegicus) (UniProt O09028+P15431+P18506+P18508+P19969+P20236+P23574+P23576+P28471+P28473+P30191+P62813+P63079+P63138+Q91ZM7+Q9ES14); experiment: Percent inhibition of GABA-A benzodiazepine receptor at 1 uM; format: protein-complex assay
In short: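 Male Sprague-Dawley rat brain (cerebellum and pons-medulla removed) was homogenized in 0.32 M sucrose to give a 30000g pellet, resuspended in Tris-HCl pH 7.5. Membranes were incubated with 1.5×10^-9 M [³H]diazepam (2.0 mL final) for 30 min at 4 °C, GF/C filtered, washed ice-cold and scintillation counted. Nonspecific binding was taken with 3×10^-6 M cold diazepam. Drug was tested at 1 μM.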

[23] = target: T1, 5-hydroxytryptamine receptor 1A; experiment: In vitro ability to inhibit [3H]8-OH-DPAT binding to 5-hydroxytryptamine 1A receptor of rat hippocampus ([…]) from 391-841; format: tissue-based
[24] = target: Adrenergic receptor beta (Rattus norvegicus) (UniProt P18090+P10608+P26255); experiment: Percent inhibition of Beta adrenergic receptor at 1 uM; format: protein assay
Rattus norvegicus [25] = experiment: In vivo ability (40.0 mg/kg) was to elicit serotonin syndrome; format: functional
[26] = target: Adrenergic receptor alpha-2 (Rattus norvegicus) (UniProt P22086+P19328+P22909); experiment: Percent inhibition of Alpha-2 adrenergic receptor at 1 uM; format: protein assay
Rattus norvegicus [27] = experiment: Compound was tested for antagonism of apomorphine-induced stereotyped behavior, after intraperitoneal dosing; NA= Inactive; format: functional, organism-based; in short: as §1
[28] = target: T1, 5-hydroxytryptamine receptor 1A; experiment: In vitro ability to inhibit [3H]8-OH-DPAT binding to 5-hydroxytryptamine 1A receptor of rat hippocampus and the value ranges from 12 to 20.; format: tissue-based
Rattus norvegicus [29] = species: Rattus norvegicus; experiment: Anti psychotic activity was evaluated from the ability to block discrete trial conditioned avoidance response (CAR) of rats, value ranges from 32-71.; format: functional; in short: as §2

Chain of D(2) dopamine receptor (Rattus norvegicus) (P61169 whole entry): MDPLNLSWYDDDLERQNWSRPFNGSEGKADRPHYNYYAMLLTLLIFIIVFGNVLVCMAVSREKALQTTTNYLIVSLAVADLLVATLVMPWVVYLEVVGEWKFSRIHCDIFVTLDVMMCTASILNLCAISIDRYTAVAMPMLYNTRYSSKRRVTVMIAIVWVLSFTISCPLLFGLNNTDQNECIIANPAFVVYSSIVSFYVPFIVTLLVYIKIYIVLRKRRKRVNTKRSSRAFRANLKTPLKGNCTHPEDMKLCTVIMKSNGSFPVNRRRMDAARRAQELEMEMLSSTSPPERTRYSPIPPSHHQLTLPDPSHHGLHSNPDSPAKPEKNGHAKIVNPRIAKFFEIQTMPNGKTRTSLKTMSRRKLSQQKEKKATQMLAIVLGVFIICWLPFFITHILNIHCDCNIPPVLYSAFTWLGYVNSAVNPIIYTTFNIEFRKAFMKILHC
Chain of D(2) dopamine receptor (P61169 whole entry): as above

For `Cl.Cl.O=C1C2C3CCC(O3)C2S(=O)(=O)N1CCCCN1CCN(c2cccc(C(F)(F)F)c2)CC1` (centres undefined), the ED50 (Rattus norvegicus [1]) was 11.5 mg/kg, the ED50 (Rattus norvegicus [2]) was 44.4 mg/kg and the inhibition [3] was 0%. For the same compound, the AB50 (Rattus norvegicus [4]) was 40 mg/kg and the Ki [5] was 0.022 µM.

Compound `Cl.Cl.O=C1C2C3C=CC(C3)C2S(=O)(=O)N1CCCCN1CCN(c2ncccn2)CC1` (centres undefined) has a Ki [6] of 0.434 µM and an AB50 (Rattus norvegicus [7]) of 45 mg/kg.

For `CN1CCN(C2=Nc3cc(Cl)ccc3Nc3ccccc32)CC1` [CLOZAPINE], the ED50 (Rattus norvegicus [8]) was 4.55 mg/kg.

Work on `Cl.Cl.O=C1c2ccccc2S(=O)(=O)N1CCCCN1CCN(c2cnccn2)CC1` yielded a Ki [9] of 0.009 µM, an inhibition [3] of 43% and an AB50 (Rattus norvegicus [4]) of 40 mg/kg.

In the case of `Cl.Cl.O=C1C2C3CCC(C3)C2S(=O)(=O)N1CCCCN1CCN(c2ncccn2)CC1` (centres undefined), the inhibition [10] is reported as 36%, the Ki [11] is reported as 0.053 µM and the AB50 (Rattus norvegicus [4]) is reported as 40 mg/kg. It also gave a logP [12] of 1.72.

For `Cl.O=C1C2C3C=CC(C4CC34)C2S(=O)(=O)N1CCCCN1CCN(c2cncc(Cl)n2)CC1` (centres undefined), the Ki [13] was 0.014 µM and the AB50 (Rattus norvegicus [4]) was 40 mg/kg.

For `Cl.O=C1C2C3CCC(O3)C2S(=O)(=O)N1CCCCN1CCN(c2nccnc2Cl)CC1` (centres undefined), the Ki (D(2) dopamine receptor) was 3.3 µM and the AB50 (Rattus norvegicus [14]) was 48 mg/kg.

Work on `Cl.Cl.O=C1C2C3CCC(O3)C2S(=O)(=O)N1CCCCN1CCN(c2cnccn2)CC1` (centres undefined) yielded an AB50 (Rattus norvegicus [15]) of 48 mg/kg, an inhibition [10] of 0% and an inhibition [16] of 25%. It also gave a logP [12] of 1.14.

`Cl.O=C1C2C3CCC(O3)C2S(=O)(=O)N1CCCCN1CCN(c2cncc(Cl)n2)CC1` (centres undefined) showed an inhibition [17] of 36%, an inhibition (Rattus norvegicus [18]) of 0% and an ED50 (Rattus norvegicus [19]) of 27 mg/kg. It also gave an inhibition [20] of 6%, a Mean (Rattus norvegicus [21]) of 12.3 and an inhibition [22] of 0%. It also gave a Ki [23] of 0.55 µM, an AB50 (Rattus norvegicus [4]) of 34 mg/kg and an inhibition [24] of 8%. For the same compound, the Mean (Rattus norvegicus [25]) was 2.1, the logP [12] was 1.64 and the inhibition [26] was 21%. For the same compound, the ED50 (Rattus norvegicus [27]) was “inactive”.

For `Cl.Cl.O=C1C2C3CCC(C3)C2S(=O)(=O)N1CCCCN1CCN(c2cccc(C(F)(F)F)c2)CC1` (centres undefined), the Ki [28] was 0.016 µM, the inhibition [10] was 97% and the AB50 (Rattus norvegicus [29]) was 43 mg/kg.
